Reference: ChEMBL document CHEMBL1156459, “Discovery of a small molecule antagonist of the parathyroid hormone receptor by using an N-terminal parathyroid hormone peptide probe” (Proc Natl Acad Sci U S A, 2007)
Square brackets hold non-standard residues; d marks the D form. Peptide text beside a SMILES is read from it. Nle = CCCC[C@H](N)C(=O)O; Aib = CC(C)(N)C(=O)O

Experiments:
[1] = Stimulation of osteoclast-mediated bone resorption in fetal Sprague-Dawley rat radii/ulnae assessed as [45Ca]release measured on day 5; type: functional; conditions: 120 h
Method in brief: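 Fetal rat radii/ulnae prelabelled with 45Ca in utero, dissected and cultured. 45Ca released into the culture medium measured as the osteoclast-mediated resorption read-out.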

[2] = target: T1, Parathyroid hormone/parathyroid hormone-related peptide receptor (Homo sapiens, UniProt Q03431); assay: Displacement of [125I]DPC-AJ1951 from PTH/PTH-related peptide receptor expressed in HKRK-B28 cells in presence of SW106; type: cell-based
T1 sequence (Q03431 whole entry): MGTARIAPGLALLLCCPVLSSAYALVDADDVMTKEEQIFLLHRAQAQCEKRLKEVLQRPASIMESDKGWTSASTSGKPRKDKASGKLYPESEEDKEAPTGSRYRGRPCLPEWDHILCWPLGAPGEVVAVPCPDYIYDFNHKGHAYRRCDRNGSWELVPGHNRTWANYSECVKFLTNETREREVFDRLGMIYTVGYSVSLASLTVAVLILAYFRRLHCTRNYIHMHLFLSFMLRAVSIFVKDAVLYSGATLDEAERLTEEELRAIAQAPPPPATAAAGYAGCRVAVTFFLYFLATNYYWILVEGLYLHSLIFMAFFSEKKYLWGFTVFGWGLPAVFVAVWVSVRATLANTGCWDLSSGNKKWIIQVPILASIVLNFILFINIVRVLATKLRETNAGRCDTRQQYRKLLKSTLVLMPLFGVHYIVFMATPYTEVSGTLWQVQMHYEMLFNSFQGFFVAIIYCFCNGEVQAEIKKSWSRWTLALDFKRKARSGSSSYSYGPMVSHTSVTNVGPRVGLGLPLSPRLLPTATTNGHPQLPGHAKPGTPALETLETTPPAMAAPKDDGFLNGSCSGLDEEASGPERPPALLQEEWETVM
Method in brief: (§1)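 Whole HKRK-B28 cells plated at 30,000/well and incubated overnight at 37°C, 5% CO2. Incubated 3 h at room temperature, washed three times, bound radioactivity counted by scintillation.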

[3] = Effect on Pthr1 gene expression in rat UMR106 cells after 2 hrs by microarray analysis relative to control; type: functional
Method in brief: (§2)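 Rat UMR106 cells grown to confluency in DMEM/10% FBS, then moved to 0.1% FBS medium 24 h before treatment. Peptides (100 nM) were added to the medium for 2 or 8 h. Microarray profiling covered 8,799 reporters, with changes called at P < 0.01. Values are fold-change versus untreated control.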

[4] = Effect on Ptpn16 gene expression in rat UMR106 cells after 8 hrs by microarray analysis relative to control; type: functional; method in brief: as §2
[5] = Stability in rat plasma assessed as half life; type: ADME, cell-free
Method in brief: (§3)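 Peptide incubated at 37°C in rat plasma or rat whole blood; half-life determined.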

Rattus norvegicus = assay: Increase in cAMP level in ovariectomized rat plasma after 30 mins at 1 mg/kg, sc relative to control; type: functional; conditions: route subcutaneous
[6] = Effect on Pde4b gene expression in rat UMR106 cells after 8 hrs by microarray analysis relative to control; type: functional; method in brief: as §2
[7] = target: T1, Parathyroid hormone/parathyroid hormone-related peptide receptor; assay: Activity at human PTH/PTH-related peptide receptor expressed in HEK293 cells assessed as induction of luciferase activity by CRE-luciferase reporter assay; type: functional, cell-based
[8] = Effect on Bmp3 gene expression in rat UMR106 cells after 8 hrs by microarray analysis relative to control; type: functional; method in brief: as §2
[9] = Effect on Ptpn16 gene expression in rat UMR106 cells after 2 hrs by real time PCR method relative to control; type: functional
Method in brief: (§4)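 Confluent UMR106 cells were serum-starved (0.1% FBS, 24 h) and then given peptide in the medium for 2 h. Transcripts were quantified by TaqMan real-time RT-PCR, with relative expression levels set from a serial-dilution standard. Expression is reported as change versus untreated control.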

[10] = Effect on c-fos gene expression in rat UMR106 cells after 8 hrs by microarray analysis relative to control; type: functional; method in brief: as §2
[11] = Effect on Crem gene expression in rat UMR106 cells after 2 hrs by real time PCR method relative to control; type: functional; method in brief: as §4
[12] = Effect on IL18 gene expression in rat UMR106 cells after 8 hrs by microarray analysis relative to control; type: functional; method in brief: as §2
[13] = target: T1, Parathyroid hormone/parathyroid hormone-related peptide receptor; assay: Displacement of [125I]DPC-AJ1951 from PTH/PTH-related peptide receptor expressed in HKRK-B28 cells; type: cell-based; method in brief: as §1
[14] = target: T2, Parathyroid hormone/parathyroid hormone-related peptide receptor (Rattus norvegicus, UniProt P25961); assay: Activity at rat PTH/PTH-related peptide receptor expressed in rat UMR106 cells assessed as cAMP formation; type: functional, cell-based
T2 sequence (P25961 whole entry): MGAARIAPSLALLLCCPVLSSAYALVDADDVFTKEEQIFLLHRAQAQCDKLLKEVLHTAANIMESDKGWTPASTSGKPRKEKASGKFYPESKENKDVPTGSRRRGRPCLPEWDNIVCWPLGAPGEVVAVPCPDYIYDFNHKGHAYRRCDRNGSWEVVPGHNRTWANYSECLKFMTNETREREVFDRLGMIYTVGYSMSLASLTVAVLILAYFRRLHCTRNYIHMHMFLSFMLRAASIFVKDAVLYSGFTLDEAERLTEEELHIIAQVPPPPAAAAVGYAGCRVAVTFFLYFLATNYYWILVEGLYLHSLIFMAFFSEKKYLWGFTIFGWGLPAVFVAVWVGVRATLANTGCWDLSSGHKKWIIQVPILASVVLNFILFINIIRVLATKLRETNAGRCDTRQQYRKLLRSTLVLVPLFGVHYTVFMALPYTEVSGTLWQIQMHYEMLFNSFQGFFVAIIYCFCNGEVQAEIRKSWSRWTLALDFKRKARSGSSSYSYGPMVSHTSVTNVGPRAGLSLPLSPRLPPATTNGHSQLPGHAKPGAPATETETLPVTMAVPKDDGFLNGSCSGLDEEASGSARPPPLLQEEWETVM
Method in brief: (§5)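 Nonconfluent cells grown at 37°C in DMEM with 10% FBS, refed 12–24 h before assay. Rinsed with warm PBS, detached with prewarmed EDTA (37°C, 5–10 min), spun at 300 × g for 5 min. Resuspended in HBSS/5 mM Hepes/0.1% BSA/0.5 mM IBMX, pH 7.4. cAMP read by AlphaScreen.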

[15] = Effect on Crem gene expression in rat UMR106 cells after 2 hrs by microarray analysis relative to control; type: functional; method in brief: as §2
[16] = Effect on Pde4b gene expression in rat UMR106 cells after 2 hrs by microarray analysis relative to control; type: functional; method in brief: as §2
[17] = Effect on Ptpn16 gene expression in rat UMR106 cells after 2 hrs by microarray analysis relative to control; type: functional; method in brief: as §2
[18] = target: T1, Parathyroid hormone/parathyroid hormone-related peptide receptor; assay: Activity at human PTH/PTH-related peptide receptor expressed in SAOS2 cells assessed as cAMP formation; type: functional, cell-based, SAOS-2; method in brief: as §5
[19] = Effect on Pthr1 gene expression in rat UMR106 cells after 8 hrs by microarray analysis relative to control; type: functional; method in brief: as §2
[20] = Decrease in collagen synthesis in neonatal CD1 mouse calivaria bone assessed as [3H]proline incorporation; type: functional
[21] = target: T1, Parathyroid hormone/parathyroid hormone-related peptide receptor; assay: Binding affinity to PTH/PTH-related peptide receptor expressed in HKRK-B28 cells; type: cell-based; method in brief: as §1
[22] = Effect on Pthr1 gene expression in rat UMR106 cells after 2 hrs by real time PCR method relative to control; type: functional; method in brief: as §4
[23] = Effect on c-fos gene expression in rat UMR106 cells after 2 hrs by real time PCR method relative to control; type: functional; method in brief: as §4
[24] = Stimulation of cell proliferation in neonatal CD1 mouse calivaria assessed as increase in [3H]thymidine incorporation; type: functional
[25] = Effect on c-fos gene expression in rat UMR106 cells after 2 hrs by microarray analysis relative to control; type: functional; method in brief: as §2
[26] = target: T1, Parathyroid hormone/parathyroid hormone-related peptide receptor; assay: Activity at human PTH/PTH-related peptide receptor expressed in HEK293 cells assessed as induction of intracellular calcium mobilization; type: functional, cell-based
[27] = Effect on Pde4b gene expression in rat UMR106 cells after 2 hrs by real time PCR method relative to control; type: functional; method in brief: as §4
[28] = Stability in rat whole blood assessed as half life; type: ADME, tissue-based; method in brief: as §3
[29] = Effect on IL18 gene expression in rat UMR106 cells after 2 hrs by real time PCR method relative to control; type: functional; method in brief: as §4
[30] = Increase in trabecular bone mineral density in ovariectomized rat at 0.2 mg/kg, sc; type: functional, Trabecula; conditions: route subcutaneous
[31] = Effect on Bmp3 gene expression in rat UMR106 cells after 2 hrs by real time PCR method relative to control; type: functional; method in brief: as §4

EC50 [1]: 30 nM
IC50 [2]: 55.4 nM
half-life [5]: 20 min
EC50 [7]: 0.15 nM
IC50 [13]: 6.87 nM
EC50 [14]: 1.1 nM
EC50 [18]: 2.2 nM
EC50 [20]: 0.2 nM
Kd [21]: 21.6 nM
EC50 [26]: 26 nM
half-life [28]: 15 min
SMILES: CCCC[C@H](NC(=O)[C@H](CC(C)C)NC(=O)[C@H](CCC(N)=O)NC(=O)[C@@H](NC(=O)[C@H](CCC(=O)O)NC(=O)C(C)(C)NC(=O)[C@@H](NC(=O)C(C)(C)N)C(C)C)[C@@H](C)CC)C(=O)N[C@@H](Cc1cnc[nH]1)C(=O)N[C@@H](CCC(N)=O)C(=O)N[C@@H](CCCNC(=N)N)C(=O)N[C@@H](C)C(=O)N[C@@H](CCCCN)C(=O)N[C@@H](Cc1ccc(O)cc1)C(N)=O (H-[Aib]V[Aib]EIQL[Nle]HQRAKY-NH2)
fold change (FC) [3]: -2
fold change (FC) [4]: 6
Activity (Rattus norvegicus): 150%
fold change (FC) [6]: 9
fold change (FC) [8]: 4
fold change (FC) [9]: 15
fold change (FC) [10]: 11
fold change (FC) [11]: 5
fold change (FC) [12]: 18
fold change (FC) [15]: 13
fold change (FC) [16]: 11
fold change (FC) [17]: 9
fold change (FC) [19]: 3
fold change (FC) [22]: -2
fold change (FC) [23]: 66
EC50 [24]: 6 nM
fold change (FC) [25]: 48
fold change (FC) [27]: 4
fold change (FC) [29]: 6
Activity [30]: 21%
fold change (FC) [31]: 14
